# Most compounds without a hit are left out; they make up all but 3.5% or so of the library.
# FLuc stim CS – affects firefly luciferase, flagging false hits in luciferase stimulation screens. P08659. ATPlite luciferase biochemical, luminescence, 10 min; 0 = ATP-free wells, 1 = DMSO control. activation factor at 10 µM. 200,000 tested, under 10 active;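 active means luciferase activation factor, scaled between plate controls, of at least 2 with compound at 10 µM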
# Target sequence (P08659 whole entry, looked up): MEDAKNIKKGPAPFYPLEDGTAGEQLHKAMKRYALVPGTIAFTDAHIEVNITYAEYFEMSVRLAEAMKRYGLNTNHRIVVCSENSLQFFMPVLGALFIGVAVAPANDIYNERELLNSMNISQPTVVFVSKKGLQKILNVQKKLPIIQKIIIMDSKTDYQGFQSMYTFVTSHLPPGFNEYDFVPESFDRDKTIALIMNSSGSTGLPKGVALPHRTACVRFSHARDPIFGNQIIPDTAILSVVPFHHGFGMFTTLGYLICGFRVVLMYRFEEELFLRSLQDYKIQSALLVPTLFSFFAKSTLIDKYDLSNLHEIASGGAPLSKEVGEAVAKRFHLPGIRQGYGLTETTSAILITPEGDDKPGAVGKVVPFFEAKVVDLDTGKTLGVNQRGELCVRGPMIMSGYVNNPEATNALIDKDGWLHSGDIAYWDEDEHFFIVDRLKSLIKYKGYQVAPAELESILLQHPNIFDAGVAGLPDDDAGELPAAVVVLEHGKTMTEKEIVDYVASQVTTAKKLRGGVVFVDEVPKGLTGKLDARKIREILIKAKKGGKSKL
#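 test system = cell-free luciferase reagent | medium = PBS as buffer for the ATP substrate | dosing = test compounds dosed from 2 mM stocks in 100% DMSO | incubation = 10 min at ambient temperature | detection = luminescence measurement of luciferase light output | benchmarks = low control with PBS replacing ATP, high control enzyme plus ATP without compound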
# APP 5'UTR act – APP 5'UTR luciferase reporter activation | activation, % at 2 µM | AID 1276 | actives 1% (n = 190,000) | SH-SY5Y APP 5'UTR luciferase reporter, luminescence; zero percent = DMSO vehicle wells;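 active means activation above a set limit, based on mean plus 3 SD of controls, cut at about 140% in these data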
# Pf gamet viab – inhibitors of late stage P. falciparum gametocyte viability | inhibition, % at 10.9 µM | P. falciparum stage V gametocytes, ATP luminescence, 24 h | actives 0.065% (n = 150,000);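 active means inhibition above the mean plus 3 SD of compounds within the control limits, set per campaign, cut at about 38% in these data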;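 further: 0% = DMSO wells and 100% = medium only without gametocytes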
# FLuc inhib CS – counter-screen for luciferase assay inhibitors: firefly luciferase inhibition. ATPLite firefly luciferase biochemical luminescence, 10 min. actives 1.5% (n = 200,000). inhibition, % at 10 µM. P08659. AID 1006;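 active means inhibition above about 50% when tested at 10 µM, limit read from the data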
# NF-kB expr up – compounds increasing NF-kB expression in human neuronal cells; NF-kB reporter expression; stronger effect = higher value; actives 1.6% (n = 190,000); AID 1239; fold change at 12.5 µM; in the data active means fold change above about 3.3
# STAT1 activator – STAT1 signaling activation. actives 2.6% (n = 200,000). NIH 3T3 STAT1-luciferase reporter, IFN-gamma, luminescence; 100% = IFN-gamma alone, no compound. activation (% of control), % at 5.5 µM;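 active means activation above the screen-wide mean activation plus 3 SD, cut at about 130% in these data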;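 further: raw ratio to IFN-gamma control signal so 100% means no change and 0% no light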
# * = called active by the depositor; x = no result shown.
SMILES,FLuc stim CS,APP 5'UTR act,Pf gamet viab,FLuc inhib CS,NF-kB expr up,STAT1 activator
Cc1nc(NC(=O)CSc2nnc(N)s2)c(Cl)cc1Cl,1,1.0,-10.2,-1.0,1.3,104.4
Cc1cc(C(=O)CSc2nc3ccccc3o2)c(C)n1CC1CCCO1 (centres undefined),0.8,46.6,x,22.0,0.78,142.4*
Cc1cc(/C=N/NC(=O)c2cccc(F)c2)c(C)n1-c1ccccc1,0.2,79.5,-5.9,78.6*,0.74,108.7
Cc1cccc(C)c1NC(=O)Cn1cnc2c(=O)n(C)c(=O)n(C)c21,1.1,-4.2,16.7,-10.3,0.89,91.6
Cn1c(N=Nc2ccc(N3CCOCC3)cc2)[n+](C)c2ccccc21,0.4,36.5,17.5,59.0*,0.6,120.3
COc1ccc(CNC(=O)c2c(C)nc3ccccn23)cc1,1.1,7.1,x,-5.3,0.77,91.3
COc1ccc2sc3ccccc3c(=O)c2c1,0.8,41.9,x,23.5,2.36,131.6*
Cc1ccc(NC(=O)N/C=C/c2ccccc2)cc1,0.9,104.9,-17.6,12.3,1.54,146.0*
C=CCn1c(C)csc1=Nc1ccc(C(C)=O)cc1,0.9,69.9,15.1,11.4,2.12,126.2
COc1ccc(-c2csc(NC(=O)CC(C)C)n2)cc1,1,35.8,x,-0.5,2.06,108.1
COc1cccc(-c2cc(C(=O)N3CCN(C(c4ccccc4)c4ccccc4)CC3)no2)c1,1.1,12.7,3.8,-6.3,1.17,98.4
O=C(Cc1cc(=O)[nH]c(=O)[nH]1)N1CCC(Cc2ccccc2)CC1,1.1,-2.1,x,-6.4,1.01,106.2
CC(=O)c1cccc(NC(=O)c2cnn3ccccc23)c1,0.7,x,x,26.0,3.36*,129.2*
COC(=O)c1cc(NC(=S)N2CCN(C(=O)C3CCCO3)CC2)cc(C(=O)OC)c1 (centres undefined),1,-4.7,x,-1.6,1.12,105.8
O=C(CSc1cccc[n+]1[O-])c1cc2ccccc2o1,1,30.8,x,-0.8,4.21*,112.3
C=CCn1c(SCC(=O)Nc2ccccc2-c2ccccc2)nc2cc(C(=O)O)ccc2c1=O,1.1,9.3,22.5,-6.7,1.1,104.6
Cc1cc(C)n2nc(SCC(=O)c3cc(C)n(CC4CCCO4)c3C)nc2n1 (centres undefined),0.9,-30.0,-8.4,5.8,1.54,79.4
COC(=O)c1ccc(NC(=S)NC2c3ccccc3CC2O)cc1 (centres undefined),1,3.9,-6.5,-3.8,4.04*,99.2
COc1ccc(CCN2C(=O)CSC2=Nc2ccc(C)cc2C)cc1OC,x,x,-7.0,x,x,x
Cc1ccc(C(=O)CC(=O)c2cc(Cl)ccc2O)cc1,1,121.7,x,4.2,4.26*,126.6
COc1cccc(NC(=S)NN=C2CCCCCC2)c1,0.8,25.0,-16.6,24.2,3.33*,103.9
COc1cc(OC)cc(-c2nc3cc(C)ccc3o2)c1,0.7,114.1,-15.5,25.3,6.24*,157.7*
CC(C)Oc1ccc(NC(=O)c2ccncc2)cc1,0.9,20.0,11.8,11.0,1.11,94.4
O=C(/C=C/c1ccc([N+](=O)[O-])cc1)Nc1ncc([N+](=O)[O-])s1,0.4,221.3*,-34.4,60.9*,1.35,146.6*
Cc1ccc(S(=O)(=O)NC2CC2)cc1,x,x,-14.2,x,x,x
SMILES,FLuc stim CS,APP 5'UTR act,Pf gamet viab,FLuc inhib CS,NF-kB expr up,STAT1 activator
Cc1ccc(S(=O)(=O)N2CCN(C(=O)CSc3ncc(C(F)(F)F)cc3Cl)CC2)cc1,0.4,2.0,x,58.5*,0.95,92.5
N/C(=N\OC(=O)c1ccc(Cl)c(Cl)c1)c1ccccn1,0.5,140.4*,x,46.3,4.55*,131.2*
O=c1[nH]c2ccccc2nc1/C=C(\O)c1cccs1,0.6,96.4,3.5,44.9,1.53,145.8*
CC(=O)c1ccc2c(c1)OCCOCCOCCO2,x,x,-12.9,x,x,x
O=C(NCCc1ccccc1)c1cccnc1,1,9.0,x,1.8,1.9,124.6
O=C(NCc1ccc2c(c1)OCO2)c1ccccn1,1.1,38.9,x,-8.8,2.57,98.5
Oc1ccc(/C=N/Nc2nc(N3CCCC3)nc(N3CCCC3)n2)cc1O,1,7.2,-26.3,-1.5,1.13,131.5*
CCOC(=O)C1(Cc2cccc(OC)c2)CCCN(C(=O)c2ccccc2C)C1 (centres undefined),x,x,10.2,x,x,x
COc1cccc(NC(=O)CSc2ncnc3c2oc2ccccc23)c1,1,-1.5,x,-0.7,1.02,94.6
Cc1ccc(-n2cc(C(=O)c3ccccc3O)cn2)cc1,0.3,100.1,-6.1,67.5*,3.12,89.3

# Source: PubChem BioAssay (several laboratories)
